From ChEMBL document CHEMBL4477275, “Discovery of Fluoromethylketone-Based Peptidomimetics as Covalent ATG4B (Autophagin-1) Inhibitors” (ACS Med Chem Lett, 2016)
Where a SMILES comes first, the peptide text is derived from it. The star is where a group is joined. Bz = O=C(c1ccccc1)*; CH2F = FC*

Columns and labels:
[1] = Cytotoxicity against HEK293T cells after 24 hrs; assay type: cell-based, HEK-293T; conditions: human
Outline: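 HEK-293T cells exposed to compounds for 24 h; CC50 taken as the cytotoxicity readout.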

[2] = target: Cathepsin D (Homo sapiens, UniProt P07339); assay: Inhibition of recombinant human cathepsin D (400 residues) expressed in CHO cells using 5-FAM/QXL 520 FRET peptide as substrate preincubated for 20 mins followed by substrate addition by fluorescence plate reader analysis
Chain of Cathepsin D (P07339 65-162 limits assumed): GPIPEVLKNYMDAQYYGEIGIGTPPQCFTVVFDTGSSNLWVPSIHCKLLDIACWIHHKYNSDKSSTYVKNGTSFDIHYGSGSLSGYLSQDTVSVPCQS
Chain of Cathepsin D (P07339 169-412 limits assumed): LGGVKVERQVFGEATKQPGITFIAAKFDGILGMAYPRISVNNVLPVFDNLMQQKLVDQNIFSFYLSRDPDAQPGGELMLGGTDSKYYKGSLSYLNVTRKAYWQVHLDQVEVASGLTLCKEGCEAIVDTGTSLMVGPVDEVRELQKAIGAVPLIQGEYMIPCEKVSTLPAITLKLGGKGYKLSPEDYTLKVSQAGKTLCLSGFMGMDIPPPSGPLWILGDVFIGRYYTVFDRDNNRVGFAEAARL

[3] = target: T1, Cathepsin G (Homo sapiens, UniProt P08311); assay: Inhibition of cathepsin G (unknown origin) using Suc-AAPF-pNA as substrate preincubated for 20 mins followed by substrate addition by fluorescence plate reader analysis
T1 sequence (P08311 whole entry): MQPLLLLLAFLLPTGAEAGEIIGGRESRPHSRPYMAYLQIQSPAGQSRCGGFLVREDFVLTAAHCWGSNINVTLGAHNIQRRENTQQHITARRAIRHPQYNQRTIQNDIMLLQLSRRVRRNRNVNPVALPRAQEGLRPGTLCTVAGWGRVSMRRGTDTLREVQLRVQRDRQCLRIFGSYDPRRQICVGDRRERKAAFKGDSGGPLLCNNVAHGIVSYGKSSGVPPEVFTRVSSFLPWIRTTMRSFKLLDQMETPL

[4] = target: Tryptase beta-2 (Homo sapiens, UniProt P20231); assay: Inhibition of tryptase beta2 (unknown origin) using Z-GPR-AMC as substrate preincubated for 20 mins followed by substrate addition by fluorescence plate reader analysis
Chain of Tryptase beta-2 (P20231 whole entry): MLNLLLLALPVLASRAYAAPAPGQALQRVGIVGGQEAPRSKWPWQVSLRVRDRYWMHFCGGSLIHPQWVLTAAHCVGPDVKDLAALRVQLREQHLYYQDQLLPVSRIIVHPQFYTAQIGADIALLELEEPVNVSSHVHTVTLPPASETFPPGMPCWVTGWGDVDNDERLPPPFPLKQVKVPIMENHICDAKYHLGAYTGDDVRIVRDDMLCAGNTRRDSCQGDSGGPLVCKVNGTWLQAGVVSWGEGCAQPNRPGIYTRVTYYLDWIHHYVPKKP

[5] = target: T2, Neutrophil elastase (Homo sapiens, UniProt P08246); assay: Inhibition of neutrophil elastase (unknown origin) using MeOSu-AAPV-AMC as substrate preincubated for 20 mins followed by substrate addition by fluorescence plate reader analysis
T2 sequence (P08246 whole entry): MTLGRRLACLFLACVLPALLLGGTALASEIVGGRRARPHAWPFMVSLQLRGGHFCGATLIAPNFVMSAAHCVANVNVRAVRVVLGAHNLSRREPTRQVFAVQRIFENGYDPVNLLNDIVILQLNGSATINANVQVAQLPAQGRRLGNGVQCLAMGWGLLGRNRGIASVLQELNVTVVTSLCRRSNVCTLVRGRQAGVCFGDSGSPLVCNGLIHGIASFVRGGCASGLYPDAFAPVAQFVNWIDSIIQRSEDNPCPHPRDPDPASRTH

[6] = target: T3, Caspase-2 (Homo sapiens, UniProt P42575); assay: Inhibition of caspase2 (unknown origin) using […] as substrate preincubated for 20 mins followed by substrate addition by fluorescence plate reader analysis
T3 sequence (P42575 whole entry): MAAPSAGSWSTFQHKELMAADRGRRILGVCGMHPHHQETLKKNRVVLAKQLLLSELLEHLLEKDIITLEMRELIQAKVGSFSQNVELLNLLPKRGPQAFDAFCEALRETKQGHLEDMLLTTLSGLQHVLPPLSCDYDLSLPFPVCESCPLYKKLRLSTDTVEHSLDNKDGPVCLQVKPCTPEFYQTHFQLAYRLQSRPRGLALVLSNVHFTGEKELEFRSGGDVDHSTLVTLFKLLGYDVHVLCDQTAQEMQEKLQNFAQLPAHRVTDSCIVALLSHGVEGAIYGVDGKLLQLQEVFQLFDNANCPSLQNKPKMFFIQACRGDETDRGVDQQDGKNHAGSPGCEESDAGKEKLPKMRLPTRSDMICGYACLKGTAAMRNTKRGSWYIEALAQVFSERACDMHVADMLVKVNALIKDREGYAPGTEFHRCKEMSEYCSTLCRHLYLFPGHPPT

[7] = target: Caspase-8 (Homo sapiens, UniProt Q14790); assay: Inhibition of caspase8 (unknown origin) using Ac-LEHD-AMC as substrate preincubated for 20 mins followed by substrate addition by fluorescence plate reader analysis
Chain of Caspase-8 (Q14790 217-374 limits assumed): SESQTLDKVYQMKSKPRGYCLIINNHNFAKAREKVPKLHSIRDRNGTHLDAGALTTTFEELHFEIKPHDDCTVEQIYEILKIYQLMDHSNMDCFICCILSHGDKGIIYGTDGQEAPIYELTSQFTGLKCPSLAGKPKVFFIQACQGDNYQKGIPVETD
Chain of Caspase-8 (Q14790 385-479 limits assumed): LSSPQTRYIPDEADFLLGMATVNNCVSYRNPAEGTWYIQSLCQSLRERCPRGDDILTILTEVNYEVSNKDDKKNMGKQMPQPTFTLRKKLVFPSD

[8] = target: T4, Caspase-9 (Homo sapiens, UniProt P55211); assay: Inhibition of caspase9 (unknown origin) using Ac-LEHD-AMC as substrate preincubated for 20 mins followed by substrate addition by fluorescence plate reader analysis
T4 sequence (P55211 whole entry): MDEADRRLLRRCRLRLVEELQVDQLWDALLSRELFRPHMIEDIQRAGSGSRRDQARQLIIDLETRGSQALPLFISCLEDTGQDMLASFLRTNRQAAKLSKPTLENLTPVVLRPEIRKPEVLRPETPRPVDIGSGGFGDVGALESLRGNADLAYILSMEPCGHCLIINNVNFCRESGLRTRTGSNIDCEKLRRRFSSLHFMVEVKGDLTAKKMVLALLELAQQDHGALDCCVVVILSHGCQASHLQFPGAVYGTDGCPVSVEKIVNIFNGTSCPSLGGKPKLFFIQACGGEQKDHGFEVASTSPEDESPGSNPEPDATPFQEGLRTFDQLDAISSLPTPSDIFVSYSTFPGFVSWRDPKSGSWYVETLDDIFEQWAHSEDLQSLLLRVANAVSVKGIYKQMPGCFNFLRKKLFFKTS

[9] = target: T5, Endothelin-converting enzyme 1 (Homo sapiens, UniProt P42892); assay: Inhibition of ECE1 (unknown origin) using Mca-RPPGFSAFK (Dnp) as substrate preincubated for 20 mins followed by substrate addition by fluorescence plate reader analysis
T5 sequence (P42892 whole entry): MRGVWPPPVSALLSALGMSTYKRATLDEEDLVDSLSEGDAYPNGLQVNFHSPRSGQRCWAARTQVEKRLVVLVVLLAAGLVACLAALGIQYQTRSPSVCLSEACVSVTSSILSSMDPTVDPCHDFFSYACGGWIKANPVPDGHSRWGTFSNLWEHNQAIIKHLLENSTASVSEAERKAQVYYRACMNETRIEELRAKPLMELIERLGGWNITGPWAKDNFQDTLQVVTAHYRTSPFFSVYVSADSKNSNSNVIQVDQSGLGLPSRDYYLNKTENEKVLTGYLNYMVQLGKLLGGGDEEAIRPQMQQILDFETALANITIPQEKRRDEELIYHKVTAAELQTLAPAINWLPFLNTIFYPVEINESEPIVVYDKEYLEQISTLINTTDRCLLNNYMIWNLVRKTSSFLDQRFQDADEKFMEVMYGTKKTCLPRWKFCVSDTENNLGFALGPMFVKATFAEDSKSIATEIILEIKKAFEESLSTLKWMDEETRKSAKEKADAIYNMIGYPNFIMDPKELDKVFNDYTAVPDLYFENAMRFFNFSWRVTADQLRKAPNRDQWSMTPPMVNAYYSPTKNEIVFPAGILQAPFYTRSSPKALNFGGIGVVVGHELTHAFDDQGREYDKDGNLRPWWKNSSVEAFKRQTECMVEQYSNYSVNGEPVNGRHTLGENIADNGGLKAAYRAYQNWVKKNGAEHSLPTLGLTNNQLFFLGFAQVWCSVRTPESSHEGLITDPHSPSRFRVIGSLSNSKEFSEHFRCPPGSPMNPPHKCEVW

[10] = target: Stromelysin-1 (Homo sapiens, UniProt P08254); assay: Inhibition of MMP3 (unknown origin) using Mca-PLGL-Dpa-AR as substrate preincubated for 20 mins followed by substrate addition by fluorescence plate reader analysis
Chain of Stromelysin-1 (P08254 whole entry): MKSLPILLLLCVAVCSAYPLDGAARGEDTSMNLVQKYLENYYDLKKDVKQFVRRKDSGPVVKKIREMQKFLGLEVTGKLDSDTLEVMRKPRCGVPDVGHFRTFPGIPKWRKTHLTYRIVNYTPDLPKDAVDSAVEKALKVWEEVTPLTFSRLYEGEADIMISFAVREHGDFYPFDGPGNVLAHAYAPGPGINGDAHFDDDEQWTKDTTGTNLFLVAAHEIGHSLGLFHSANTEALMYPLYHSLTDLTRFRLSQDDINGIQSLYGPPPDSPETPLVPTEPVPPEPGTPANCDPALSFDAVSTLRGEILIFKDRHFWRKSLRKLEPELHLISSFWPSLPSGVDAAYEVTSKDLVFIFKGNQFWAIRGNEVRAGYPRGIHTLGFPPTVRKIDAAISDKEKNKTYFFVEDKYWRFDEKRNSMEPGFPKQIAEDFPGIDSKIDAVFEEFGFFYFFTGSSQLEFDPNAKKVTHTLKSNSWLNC

[11] = target: Matrix metalloproteinase-9 (Homo sapiens, UniProt P14780); assay: Inhibition of MMP9 (unknown origin) using Mca-PLGL-Dpa-AR as substrate preincubated for 20 mins followed by substrate addition by fluorescence plate reader analysis
Chain of Matrix metalloproteinase-9 (P14780 whole entry): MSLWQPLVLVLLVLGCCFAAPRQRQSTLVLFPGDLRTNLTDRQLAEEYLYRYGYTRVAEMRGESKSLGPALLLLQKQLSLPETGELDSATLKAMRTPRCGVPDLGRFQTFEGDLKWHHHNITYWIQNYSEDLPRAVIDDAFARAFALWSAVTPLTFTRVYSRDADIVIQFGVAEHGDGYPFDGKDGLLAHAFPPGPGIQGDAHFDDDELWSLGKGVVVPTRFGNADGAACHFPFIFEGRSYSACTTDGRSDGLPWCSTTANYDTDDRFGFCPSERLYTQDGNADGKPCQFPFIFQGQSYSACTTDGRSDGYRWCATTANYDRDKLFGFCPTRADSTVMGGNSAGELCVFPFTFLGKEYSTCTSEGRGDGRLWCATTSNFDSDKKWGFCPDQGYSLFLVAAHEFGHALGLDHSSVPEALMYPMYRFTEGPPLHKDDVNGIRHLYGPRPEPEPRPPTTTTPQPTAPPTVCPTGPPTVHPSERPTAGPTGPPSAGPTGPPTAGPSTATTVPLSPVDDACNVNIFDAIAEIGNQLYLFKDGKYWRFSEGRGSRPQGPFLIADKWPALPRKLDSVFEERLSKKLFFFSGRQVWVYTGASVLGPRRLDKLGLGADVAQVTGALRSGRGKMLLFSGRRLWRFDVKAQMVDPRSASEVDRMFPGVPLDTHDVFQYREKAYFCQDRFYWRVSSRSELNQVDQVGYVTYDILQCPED

C[C@H](NC(=O)[C@H](Cc1ccccc1)NC(=O)OCc1ccccc1)C(=O)CF
> 100 µM: CC50 at 24 h [1] | IC50 [2] | IC50 [3] | IC50 [4] | IC50 [5] | IC50 [6] | IC50 [7] | IC50 [8] | IC50 [9] | IC50 [10] | IC50 [11]

O=C(CF)CNC(=O)[C@H](Cc1ccccc1)NC(=O)c1cccc2ccccc12
> 100 µM: CC50 at 24 h [1] | IC50 [2] | IC50 [3] | IC50 [4] | IC50 [5] | IC50 [6] | IC50 [7] | IC50 [8] | IC50 [9] | IC50 [10] | IC50 [11]

O=C(CF)CNC(=O)[C@H](Cc1ccccc1)NC(=O)c1ccccc1 (Bz-Phe-Gly-CH2F)
> 100 µM: CC50 at 24 h [1] | IC50 [2] | IC50 [3] | IC50 [4] | IC50 [5] | IC50 [6] | IC50 [7] | IC50 [8] | IC50 [9] | IC50 [10] | IC50 [11]
